≈ marks a conversion by molar mass, not a printed value. Calls of active or inactive are those of the source. The calls are words filed in the database; no cut-off is given here.
How the values were obtained:
[1] = test system: Bacillus subtilis; experiment: Antibacterial activity against Bacillus subtilis NCIM 2063 up to 400 ug/ml by agar method; assay type: functional, organism-based
Outline: (§1)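 Read-out was the minimum inhibitory concentration (MIC), determined by the standard agar method. Ciprofloxacin and ampicillin served as reference antibacterial standards.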

[2] = test system: Staphylococcus aureus; experiment: Antibacterial activity against Staphylococcus aureus NCIM 2901 by agar method; assay type: functional; outline: as §1
[3] = test system: Pseudomonas aeruginosa; experiment: Antibacterial activity against Pseudomonas aeruginosa NCIM 2036 up to 400 ug/ml by agar method; assay type: functional, organism-based; outline: as §1
[4] = test system: Aspergillus niger; experiment: Antifungal activity against Aspergillus niger NCIM 1196 by agar method; assay type: functional
Outline: (§2)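 MIC values were obtained with the standard agar method, with miconazole as the reference antifungal standard.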

[5] = test system: Candida albicans; experiment: Antifungal activity against Candida albicans NCIM 3471 by agar method; assay type: functional; outline: as §2
[6] = test system: Escherichia coli; experiment: Antibacterial activity against Escherichia coli NCIM 2256 by agar method; assay type: functional; outline: as §1
[7] = test system: Bacillus subtilis; experiment: Antibacterial activity against Bacillus subtilis NCIM 2063 by agar method; assay type: functional; outline: as §1
[8] = test system: Pseudomonas aeruginosa; experiment: Antibacterial activity against Pseudomonas aeruginosa NCIM 2036 by agar method; assay type: functional; outline: as §1

Compound | Activity [1] | MIC [2] [µg/mL] | Activity [3] | MIC [4] [µg/mL] | MIC [5] [µg/mL] | MIC [6] [µg/mL] | MIC [7] [µg/mL] | MIC [8] [µg/mL]
Oc1ccc(-c2nnc(CN3CCc4ccsc4C3)o2)cc1 | inactive | 175 (≈ 558 µM) | inactive | 140 (≈ 447 µM) | 60 (≈ 191 µM) | 175 (≈ 558 µM) |  | 
Oc1ccc(-c2nnc(CN3CCc4ccsc4C3)o2)cc1O | inactive | 100 (≈ 304 µM) | inactive | 100 (≈ 304 µM) | 40 (≈ 121 µM) | 125 (≈ 379 µM) |  | 
c1ccc(-c2nnc(CN3CCc4ccsc4C3)o2)nc1 |  | 50 (≈ 168 µM) |  | 60 (≈ 201 µM) | 40 (≈ 134 µM) | 50 (≈ 168 µM) | 100 (≈ 335 µM) | 150 (≈ 503 µM)
Clc1ccc(COC(Cn2ccnc2)c2ccc(Cl)cc2Cl)c(Cl)c1 (stereo not given) [MICONAZOLE] |  |  |  | 12.5 (≈ 30 µM) | 25 (≈ 60.1 µM) |  |  | 
Clc1ccccc1-c1nnc(CN2CCc3ccsc3C2)o1 |  | 100 (≈ 301 µM) |  | 140 (≈ 422 µM) | 80 (≈ 241 µM) | 125 (≈ 377 µM) | 100 (≈ 301 µM) | 200 (≈ 603 µM)
Clc1ccc(-c2nnc(CN3CCc4ccsc4C3)o2)c(Cl)c1 |  | 75 (≈ 205 µM) |  | 60 (≈ 164 µM) | 20 (≈ 54.6 µM) | 50 (≈ 137 µM) | 75 (≈ 205 µM) | 125 (≈ 341 µM)
c1c[nH]c(-c2nnc(CN3CCc4ccsc4C3)o2)c1 |  | 75 (≈ 262 µM) |  | 120 (≈ 419 µM) | 60 (≈ 210 µM) | 50 (≈ 175 µM) | 100 (≈ 349 µM) | 125 (≈ 437 µM)
COc1ccc(-c2nnc(CN3CCc4ccsc4C3)o2)cc1 |  | 100 (≈ 305 µM) |  | 140 (≈ 428 µM) | 80 (≈ 244 µM) | 125 (≈ 382 µM) | 125 (≈ 382 µM) | 175 (≈ 534 µM)
O=C(O)c1cn(C2CC2)c2cc(N3CCNCC3)c(F)cc2c1=O [CIPROFLOXACIN] |  | 50 (≈ 151 µM) |  |  |  | 25 (≈ 75.4 µM) |  | 
CC1(C)S[C@@H]2[C@H](NC(=O)[C@H](N)c3ccccc3)C(=O)N2[C@H]1C(=O)O [AMPICILLIN] |  | 250 (≈ 715 µM) |  |  |  | 100 (≈ 286 µM) | 250 (≈ 715 µM) | 100 (≈ 286 µM)
Clc1ccc(-c2nnc(CN3CCc4ccsc4C3)o2)cc1 |  | 75 (≈ 226 µM) |  | 100 (≈ 301 µM) | 60 (≈ 181 µM) | 100 (≈ 301 µM) | 100 (≈ 301 µM) | 250 (≈ 753 µM)
Fc1ccc(-c2nnc(CN3CCc4ccsc4C3)o2)cc1 |  | 25 (≈ 79.3 µM) |  | 60 (≈ 190 µM) | 20 (≈ 63.4 µM) | 25 (≈ 79.3 µM) | 50 (≈ 159 µM) | 100 (≈ 317 µM)
c1csc(-c2nnc(CN3CCc4ccsc4C3)o2)c1 |  | 75 (≈ 247 µM) |  | 80 (≈ 264 µM) | 40 (≈ 132 µM) | 25 (≈ 82.4 µM) | 50 (≈ 165 µM) | 150 (≈ 494 µM)
Clc1cccc(Cl)c1-c1nnc(CN2CCc3ccsc3C2)o1 |  | 50 (≈ 137 µM) |  | 120 (≈ 328 µM) | 20 (≈ 54.6 µM) | 50 (≈ 137 µM) | 50 (≈ 137 µM) | 100 (≈ 273 µM)
c1ccc(-c2nnc(CN3CCc4ccsc4C3)o2)cc1 |  | 125 (≈ 420 µM) |  | 160 (≈ 538 µM) | 80 (≈ 269 µM) | 150 (≈ 504 µM) | 150 (≈ 504 µM) | 300 (≈ 1010 µM)

Reference: ChEMBL document CHEMBL2346584, “Microwave assisted nano (ZnO-TiO2) catalyzed synthesis of some new 4,5,6,7-tetrahydro-6-((5-substituted-1,3,4-oxadiazol-2-yl)methyl)thieno[2,3-c]pyridine as antimicrobial agents” (2013)
